From PubChem
ABCB1 block: inhibitors of human ABCB1 transporter, ABCG2 counter-screen | inhibition, % at 6.6 µM | AID 1326 | P08183 | CCRF-Adr cells, JC-1 efflux, flow cytometry | 190,000 compounds, 0.067% hits; in the data active = inhibition above about 40%;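 also: 0% = vehicle and 100% = reference inhibitor; higher value means more JC-1 retained so stronger ABCB1 efflux block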
NCF1 inh: p47phox (human) inhibition. AID 1274. P14598. inhibition, % at 24.7 µM. p47phox/p22phox peptide binding, fluorescence polarization, 2 h. 220,000 compounds, 0.53% hits;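 active = inhibition above about 30%, limit read from the data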;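 also: 0% = p47phox with labelled peptide and 100% = labelled peptide alone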
Target sequence (P14598 whole entry, looked up): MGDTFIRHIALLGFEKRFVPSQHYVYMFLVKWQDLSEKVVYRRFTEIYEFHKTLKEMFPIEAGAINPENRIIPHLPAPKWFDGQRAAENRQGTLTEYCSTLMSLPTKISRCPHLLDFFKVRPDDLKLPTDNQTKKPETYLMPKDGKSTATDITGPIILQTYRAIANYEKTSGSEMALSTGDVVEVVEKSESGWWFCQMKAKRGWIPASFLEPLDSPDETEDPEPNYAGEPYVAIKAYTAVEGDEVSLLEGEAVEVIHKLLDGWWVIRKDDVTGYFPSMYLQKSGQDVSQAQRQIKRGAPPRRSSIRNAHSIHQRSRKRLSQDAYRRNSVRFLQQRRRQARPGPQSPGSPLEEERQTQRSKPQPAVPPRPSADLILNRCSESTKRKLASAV
ABCG2 block: human ABCG2 inhibition, ABCB1 as counter-screen; 190,000 compounds, 0.1% hits; AID 1325; inhibition, % at 6.6 µM; Q9UNQ0; IgMXP3 cells, JC-1 efflux, flow cytometry;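 active = inhibition above 80%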;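 also: 0% = DMSO and 100% = nicardipine control wells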
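Test system: IgMXP3 cells (ABCG2) mixed with DDAO far-red-labelled CCRF-Adr cells (ABCB1). Reagent: JC-1 transporter substrate. Compound dosing: single test compound dose, 6.6 µM final. Times: 10 min compound exposure, 25 °C. Detection: flow cytometry of retained JC-1 fluorescence. Read-out basis: efflux inhibition in percent versus controls. Controls: nicardipine and DMSO wells.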
HSV replic up: increases HSV replication in cells. HSV replication augmentation in cells, fold increase. maximum fold increase. 220,000 compounds, 0.005% hits. AID 1956; in the data active = maximum fold increase above about 1.5; inconclusive = no clear call, values can overlap the other calls; tested in PC3 cells
PHOSPHO1 block: blocks human PHOSPHO1 phosphatase activity | Q8TCT1 | recombinant PHOSPHO1, absorbance phosphatase assay | inhibition, % at 13.3 µM | 290,000 compounds, 1.1% hits; in the data active = inhibition above about 60%
Target sequence (Q8TCT1 whole entry, looked up): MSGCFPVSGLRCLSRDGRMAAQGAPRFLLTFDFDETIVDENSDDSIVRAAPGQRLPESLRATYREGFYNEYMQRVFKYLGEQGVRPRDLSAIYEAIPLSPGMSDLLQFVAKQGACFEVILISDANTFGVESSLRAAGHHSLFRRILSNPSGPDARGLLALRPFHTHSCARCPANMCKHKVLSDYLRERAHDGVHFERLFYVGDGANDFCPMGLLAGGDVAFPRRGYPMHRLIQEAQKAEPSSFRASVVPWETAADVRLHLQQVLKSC
PKD1 kinase inh: PKD1 (human) kinase inhibition | PKD1 kinase fluorescence polarization assay | inhibition, % (concentration not given with the values) | 200,000 compounds, 0.056% hits | AID 797; in the data active = inhibition above about 50%
* = called active by the depositor; i = inactive; ? = inconclusive; · = no result shown. Hits are enriched below; roughly 1.6% of the tested compounds scored in any of these assays.

SMILES	ABCB1 block	NCF1 inh	ABCG2 block	HSV replic up	PHOSPHO1 block	PKD1 kinase inh
COC(=O)N1C(=O)[C@](c2ccsc2)(C(C)C)N1C(=O)OC	·	·	·	·	66.8*	·
CC(C)n1c(N2CCN(S(=O)(=O)c3cccc([N+](=O)[O-])c3)CC2)nc2ccccc21	·	·	·	·	61.1*	·
COc1cc(/C=C2\SC(=S)N(c3cccnc3)C2=O)ccc1O	·	-13.1	·	2.81*	-44.4	·
COc1cccc(CSc2nc(N)cc(N)n2)c1	·	·	·	·	8.3	·
CCOC(CNC(=O)CN1C(=O)COc2ccc(S(=O)(=O)N3CC(C)CC(C)C3)cc21)OCC (stereo not drawn)	·	·	·	·	33.4	·
Cc1ccc(-c2ccc(/C=N\NC(=O)c3cc4c(ccc5ccccc54)o3)o2)cc1[N+](=O)[O-]	-0.7	38.8*	-0.6	·	28.5	12.5
O=C(c1ccc2snnc2c1)N1CCSCC1	1.0	-12.2	14.7	i	99.0*	16.5
CCOC(=O)C1(CCc2ccccc2)CCN(C(=O)[C@@H]2C[C@@H](C)NC(=S)N2)CC1	0.9	-0.5	2.3	i	-7.6	-4.6
CC(=O)NC(=S)Nc1ccc(NC(=O)COc2ccc(Cl)cc2Cl)cc1	0.1	-5.2	0.1	i	17.7	-4.1
CCc1ncc(CN2CCC(C(=O)Nc3ccc(-n4nc(C)cc4C)cc3)CC2)cn1	·	·	·	·	51.0	·
CCCCN(Cc1cc2cc(C)ccc2[nH]c1=O)C(=O)c1ccccn1	·	-11.5	·	i	17.1	·
CN(C)c1ccc(C(=O)N2CCCC(CCC(=O)N3CCN(c4ccccn4)CC3)C2)cc1 (stereo not drawn)	·	·	·	·	32.6	·
Cc1ccc(C)c(Nc2nc3nonc3nc2N2CCOCC2)c1	0.0	-9.6	0.6	·	61.1*	-6.8
CCn1cc(/C=C(\NC(=O)c2cc(OC)c(OC)c(OC)c2)C(=O)NCCCN2CCOCC2)c2ccccc21	·	·	·	·	64.9*	·
O=C1C2C(C(=O)N1c1ccccc1)N1CCCN1C2c1ccccc1 (stereo not drawn)	0.0	-3.0	1.9	i	-3.9	1.3
COc1ccc(CNC(=O)c2noc(C)c2[N+](=O)[O-])cc1	0.3	33.0*	4.2	i	-25.8	-5.3
CCn1c(SCc2nc3ccccc3[nH]2)nnc1-c1ccncc1	-0.4	-5.3	-0.1	i	32.3	-1.0
Cc1ccc(C)c(NC(=O)C2CCN(C(=O)c3cccs3)CC2)c1	·	·	·	·	36.0	·
CCC(C)C(=O)Nc1nc(C)c(-c2csc(Nc3cc(OC)ccc3OC)n2)s1 (stereo not drawn)	0.7	-12.7	-0.1	i	62.2*	-6.1
CCN(CC(=O)NCc1ccc(F)cc1)C(=O)Cc1ccc(OC)cc1	·	·	·	·	6.5	·
Cc1ccc(C(C(=O)NCc2ccco2)N(Cc2ccco2)C(=O)CNC(=O)c2ccco2)cc1 (stereo not drawn)	1.0	67.2*	10.3	i	27.9	-2.9
CC(O)C(NS(=O)(=O)c1ccc(Cl)cc1)C(=O)OCC(=O)N1CCN(c2ccccc2)CC1 (stereo not drawn)	2.0	-36.0	10.0	i	-11.4	6.8
COCCN1C(=O)/C(=C/c2ccc(N3CCCC3)cc2C)SC1=S	66.6*	-260.7	90.6*	?	31.2	9.8
O=C(NNC1=Nc2cccc3cccc1c23)c1ccc(Br)cc1	-0.3	-53.9	-0.9	?	17.0	50.1*
Oc1c(C(c2cccs2)N2CCN(c3ccccc3)CC2)ccc2cccnc12 (stereo not drawn)	0.0	-35.9	-0.2	·	69.1*	-6.9
SMILES	ABCB1 block	NCF1 inh	ABCG2 block	HSV replic up	PHOSPHO1 block	PKD1 kinase inh
COc1ccc(NC(=O)c2cc(CN3C(=O)c4ccccc4C3=O)ccc2OC)cn1	0.6	-15.3	0.7	i	27.7	-3.3
Cc1ccccc1OCC(=O)Nc1ccccc1N1CCOCC1	1.6	-2.9	55.2	i	-5.8	-1.7
Cc1ccc(-n2c(N)c(C(N)=O)sc2=S)cc1	-0.2	-4.3	-0.6	i	92.8*	0.6
O=C(NC(=O)c1ccccc1)Nc1ccccn1	·	·	·	·	67.6*	·
CCCCCCN1C=CC(=C/C=C(\C#N)C(=O)OCC)C=C1	1.0	33.2*	3.3	?	-19.0	-19.4
O=C(NCc1ccco1)C1Cc2ccccc2CN1C(=O)c1ccco1 (stereo not drawn)	1.3	-5.7	11.9	i	0.1	-3.4
Cc1nc(N)sc1-c1csc(NCc2ccccc2)n1	-0.6	-28.0	-0.8	i	67.3*	-7.7
COc1ccc(OC)c(Nc2nc(-c3sc(NC(=O)CC(C)C)nc3C)cs2)c1	1.3	-26.6	2.6	i	64.6*	-4.2
CCCC1CC(C)(C(=O)CSc2n[nH]c(-c3ccccc3)n2)OC1=O (stereo not drawn)	0.0	-5.1	0.0	i	60.4*	-16.8
COCCCC1CCN(C(=O)c2cc(COc3cc(C)ccc3C)on2)CC1	·	·	·	·	3.8	·
CC1(C)CC2CC(C)(CN2C(=O)c2ccccc2)C1 (stereo not drawn)	0.4	-2.0	1.4	i	49.0	-3.2
Cc1ccc(C(=O)Nc2cccc(N3C(=O)C4CCC(C)CC4C3=O)c2)cc1 (stereo not drawn)	·	·	·	·	16.2	·
CC1CCN(c2oc(-c3ccco3)nc2S(=O)(=O)c2ccccc2)CC1	·	·	·	·	33.4	·
COC(=O)c1sc(NC(=O)c2cc(-c3ccccc3)nc3ccccc23)c(C#N)c1C	0.9	-19.7	3.6	i	96.2*	-1.6
CCOC(=O)Cn1cncc1-c1ccc([N+](=O)[O-])cc1	·	0.1	13.3	·	-9.8	4.4
Cc1cc(N2CCCC2)ccc1NC(=O)COc1cccc(C(F)(F)F)c1	·	·	·	·	-6.7	·
Cc1c(Br)c([N+](=O)[O-])nn1C(C)C(=O)Nc1c(C)n(C)n(-c2ccccc2)c1=O (stereo not drawn)	0.4	1.5	0.8	i	7.8	-4.1
O=C1c2ccccc2C(=O)N1c1cccc(-c2nc3ccccc3o2)c1	0.9	1.6	13.3	i	-56.0	-0.6
Cc1ccc(-n2c(C)cc(/C=c3/sc4nc5ccccc5n4c3=O)c2C)cc1	-0.7	-51.2	-2.4	i	61.5*	-0.5
Cc1onc(-c2ccccc2)c1C(=O)Nc1ccon1	-0.2	36.5*	-0.4	i	-13.1	-2.3
CCOC(=O)c1ccc(NC(=O)CCS(=O)(=O)c2cccc3nonc23)cc1	·	·	·	·	14.3	·
COc1cc(C(=O)NCC(=O)N/N=C/c2cccnc2)cc(OC)c1OC	·	·	·	·	32.0	·
CC(C)C[C@H](NC(=O)C1CC(=O)N(c2ccc3c(c2)OCO3)C1)C(=O)NC1CCCC1 (stereo partly drawn)	·	·	·	·	70.1*	·
CCN(CC)S(=O)(=O)c1cccc(-c2nnc(SCC(=O)c3cc(C)n(C)c3C)o2)c1	1.2	-10.1	4.3	i	79.7*	-8.5
Cn1c(-c2sccc2OCc2ccc(Cl)cc2Cl)n[nH]c1=S	-1.6	-2.4	-4.4	i	12.2	1.1
Cc1cccc(OCC(=O)Nc2nnc(-c3ccco3)s2)c1	-1.9	-36.7	0.9	i	8.0	-4.8
CCOC(=O)c1cn(CC)c2ccc(Br)cc2c1=O	1.3	10.9	13.5	i	77.5*	-1.9
CCc1cc2c(=O)nc3n(c2s1)Cc1ccccc1/C3=C(/O)c1ccccc1Cl	1.8	73.9*	12.6	·	27.6	3.8
